Results as given in ChEMBL document CHEMBL3734652, “Pyrrolo[3,4-c]pyridine-1,3(2H)-diones: A Novel Antimycobacterial Class Targeting Mycobacterial Respiration” (J Med Chem, 2015).
Values after ≈ are worked out from the molar mass of the structure shown.

Assays:
[1] = Metabolic stability in mouse liver microsomes assessed as residual compound at 0.1 uM after 30 mins by LC-MS/MS method in presence or absence of NADPH; type: ADME; details: read-out: Stability
Plasma [2] = assay: Drug metabolism in C57/BL6 mouse plasma assessed as formation of 7-Amino-2-benzyl-4-methyl-1,3-dioxo-2,3-dihydro-1H-pyrrolo-[3,4-c]pyridine-6-carboxylic Acid by LC-MS analysis in absence of NADPH; type: ADME, cell-free
[3] = test system: Mycobacterium tuberculosis; assay: Antimicrobial activity against Mycobacterium tuberculosis H37RvMA under GAST/Fe medium assessed as growth inhibition after 14 days by alamar blue assay; type: functional; details: 336 h
Procedure, shortened: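 Broth microdilution in GAST/Fe medium against fully virulent Mtb H37RvMa or its derived strains (cytochrome bd oxidase deletion ΔcydKO; qcrB Ala317Thr point mutant). Plates were incubated 14 days, growth was read by Alamar Blue, and MIC90 was taken as the potency value.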

[4] = Metabolic stability in rat liver microsomes assessed as residual compound at 0.1 uM after 30 mins by LC-MS/MS method in presence or absence of NADPH; type: ADME; details: read-out: Stability
[5] = test system: Mycobacterium tuberculosis; assay: Antimicrobial activity against clinical isolates of Mycobacterium tuberculosis SAWC 3906 Atyp-beijing under 7H9 medium assessed as growth inhibition after 14 days by alamar blue assay; type: functional; details: 336 h
[6] = test system: Mycobacterium tuberculosis; assay: Antimicrobial activity against GFP expressing recombinant Mycobacterium tuberculosis H37RvMA under GAST/Fe medium assessed as growth inhibition after 14 days by broth microdilution method; type: functional; details: 336 h
Liver [7] = assay: Drug metabolism in BALB/c mouse liver microsomes assessed as formation of 7-Amino-2-benzyl-4-methyl-1,3-dioxo-2,3-dihydro-1H-pyrrolo-[3,4-c]pyridine-6-carboxylic Acid at 10 uM after 1 hr by LC-MS analysis in absence of NADPH; type: ADME
[8] = Metabolic stability in human liver microsomes assessed as residual compound at 0.1 uM after 30 mins by LC-MS/MS method in presence or absence of NADPH; type: ADME; details: read-out: Stability
[9] = test system: Mycobacterium tuberculosis; assay: Drug metabolism in supernatant of Mycobacterium tuberculosis assessed as formation of 7-Amino-2-benzyl-4-methyl-1,3-dioxo-2,3-dihydro-1H-pyrrolo-[3,4-c]pyridine-6-carboxylic Acid in absence of NADPH; type: ADME, organism-based
Vero = assay: Cytotoxicity against African green monkey Vero cells assessed as cell viability by MTT assay; type: cell-based; details: Chlorocebus sabaeus
Procedure, shortened: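 VERO kidney epithelial cells from African green monkey were exposed to compounds at concentrations up to 100 μM, and IC₅₀ was reported.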

[10] = Kinetic solubility in FaSSIF at pH 6.5 after 2 hours at 25 degC by shake flask method; type: physicochemical; details: read-out: Kinetic_solubility
[11] = test system: Mycobacterium tuberculosis; assay: Antimicrobial activity against clinical isolates of Mycobacterium tuberculosis SAWC 3385 Cas1/Delhi under 7H9 medium assessed as growth inhibition after 14 days by alamar blue assay; type: functional; details: 336 h
[12] = test system: Mycobacterium tuberculosis; assay: Antimicrobial activity against clinical isolates of Mycobacterium tuberculosis SAWC 2371 Haarlem under 7H9 medium assessed as growth inhibition after 14 days by alamar blue assay; type: functional; details: 336 h
[13] = test system: Mycobacterium tuberculosis; assay: Antimicrobial activity against GFP expressing recombinant Mycobacterium tuberculosis H37RvMA under 7H9 medium assessed as growth inhibition after 14 days by broth microdilution method; type: functional; details: 336 h
Plasma [14] = assay: Drug metabolism in C57/BL6 mouse plasma treated with 7-Amino-2-benzyl-4-methyl-6-(3-methyl-1,2,4-oxadiazol-5-yl)-1H-pyrrolo[3,4-c]pyridine-1,3(2H)-dione by LC-MS analysis; type: ADME, cell-free
Liver [15] = assay: Drug level in BALB/c mouse liver microsomes treated with 7-Amino-2-benzyl-4-methyl-6-(3-methyl-1,2,4-oxadiazol-5-yl)-1H-pyrrolo[3,4-c]pyridine-1,3(2H)-dione at 10 uM after 1 hr by LC-MS analysis; type: ADME
Liver [16] = assay: Drug level in BALB/c mouse liver microsomes treated with ethyl 7-Amino-2-benzyl-4-methyl-1,3-dioxo-2,3-dihydro-1Hpyrrolo[3,4-c]pyridine-6-carboxylate at 10 uM after 1 hr by LC-MS analysis in absence of NADPH; type: ADME
[17] = test system: Mycobacterium tuberculosis; assay: Drug level in supernatant of Mycobacterium tuberculosis treated with Ethyl 7-Amino-2-benzyl-4-methyl-1,3-dioxo-2,3-dihydro-1Hpyrrolo[3,4-c]pyridine-6-carboxylate in absence of NADPH; type: ADME, organism-based
CHO = assay: Cytotoxicity against CHO cells assessed as cell viability by MTT assay; type: cell-based; details: Cricetulus griseus
Plasma [18] = assay: Drug level in C57/BL6 mouse plasma treated with ethyl 7-Amino-2-benzyl-4-methyl-1,3-dioxo-2,3-dihydro-1Hpyrrolo[3,4-c]pyridine-6-carboxylate by LC-MS analysis in absence of NADPH; type: ADME, cell-free

Row | Compound | remaining at 0.5 h, 0.1 µM [1] [%] | Drug metabolism (Plasma [2]) | MIC90 [3] [µM] | remaining at 0.5 h, 0.1 µM [4] [%] | MIC90 [5] [µM] | MIC90 [6] [µM] | Drug metabolism (Liver [7]) | remaining at 0.5 h, 0.1 µM [8] [%] | Drug metabolism [9] | IC50 (Vero) [µM] | solubility kinetic at 2 h [10] [µM] | MIC90 [11] [µM] | MIC90 [12] [µM] | MIC90 [13] [µM] | Drug metabolism (Plasma [14]) | Drug metabolism (Liver [15]) | Drug metabolism (Liver [16]) | Drug metabolism [17] | IC50 (CHO) [µM] | Drug metabolism (Plasma [18])
1 | CCOC(=O)c1nc(C)c2c(c1N)C(=O)N(Cc1ccccc1)C2=O | 18 | metabolite_detected | < 0.156 | 19 | < 0.08 | 0.132 | metabolite_detected | 14 | metabolite_detected | > 100 | < 5 | < 0.08 | < 0.08 | > 20 |  |  |  |  |  | 
2 | Cc1nc(C(=O)O)c(N)c2c1C(=O)N(Cc1ccccc1)C2=O | 79 |  | 3.13 (≈ 0.974 µg/mL) | 71 |  |  |  | 64 |  |  | 177 (≈ 55.1 µg/mL) |  |  |  | metabolite_detected | metabolite_detected | metabolite_detected | metabolite_detected | > 100 | metabolite_detected
